What was measured:
[1] = Inhibition of basal NF-kappaB-dependent reporter gene transcription in androgen-insensitive human PC3 cells
[2] = test system: LNCaP; assay: Inhibition of LPS-induced NF-kappaB-dependent reporter gene transcription in androgen-sensitive human LNCap cells; assay type: cell-based; details: for inhibition: dose or concentration not given here
Summary of the method: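 Luciferase NF-κB reporter assay in androgen-sensitive LNCaP prostate cancer cells. Cells were pretreated with the test compound, then stimulated with LPS to activate NF-κB. Reporter activity was read at three concentrations and expressed as percent reduction of the LPS-induced signal.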

[3] = Homo sapiens, PC-3, read-out: IC50

| Compound | IC50 [1, 3] | IC50 ([1]; pc-3) | Activity [2] | inhibition [2] |
| --- | --- | --- | --- | --- |
| O=C1C[C@@H](c2ccc(O)cc2)Oc2cc(O)c(Cc3ccccc3O)c(O)c21 | 54.5 µM | – | – | – |
| CC(=O)/C(=C\c1ccc(O)c(O)c1)c1c(O)cc(/C=C/c2ccc(O)c(O)c2)oc1=O [INTERFUNGIN B] | 71.2 µM | – | – | – |
| COc1cc2c(c(O)c1Cc1ccccc1O)C(=O)C[C@@H](c1ccc(O)cc1)O2 | 36.4 µM | – | – | – |
| O=C(O)/C(=C\c1ccc(O)c(O)c1)c1c(O)cc(/C=C/c2ccc(O)c(O)c2)oc1=O [PHELLIBAUMIN D] | 74.6 µM | – | – | – |
| O=c1oc(/C=C/c2ccc(O)c(O)c2)cc(O)c1/C(=C/c1ccc(O)c(O)c1)c1cc2oc(=O)c3cc(O)c(O)cc3c2c(=O)o1 [PHELLIBAUMIN C] | 62.3 µM | – | – | – |
| O=c1oc2cc(O)c1-c1cc(O)c(O)cc1/C=C/c1cc3c(c(=O)o1)[C@H](c1cc(O)c(c(=O)o1)-c1cc(O)c(O)cc1/C=C/c1cc4c(c(=O)o1)[C@H]2[C@@H](c1ccc(O)c(O)c1)O4)[C@@H](c1ccc(O)c(O)c1)O3 [PHELLIGRIDIMER A] | – | Not Active | – | – |
| CCOC(=O)/C(=C\c1ccc(O)c(O)c1)c1c(O)cc(/C=C/c2ccc(O)c(O)c2)oc1=O [PHELLIBAUMIN E] | 52.9 µM | – | – | – |
| COc1cc(O)c2c(c1Cc1ccccc1O)O[C@H](c1ccc(O)cc1)CC2=O | 22.5 µM | – | – | – |
| O=c1oc(/C=C/c2ccc(O)c(O)c2)cc2oc3cc(O)c(O)cc3c12 [PHELLIBAUMIN A] | 53 µM | – | – | – |
| COc1cc2c(c(O)c1Cc1ccccc1O)C(=O)C[C@H](c1ccc(O)cc1)O2 | 36.4 µM | – | Dose-dependent effect | 35% |
| O=C1C[C@H](c2ccc(O)cc2)Oc2cc(O)c(Cc3ccccc3O)c(O)c21 [PHELLIGRIN A] | 54.5 µM | – | Dose-dependent effect | 18.4% |
| COc1cc(O)c2c(c1Cc1ccccc1O)O[C@@H](c1ccc(O)cc1)CC2=O [METHYLPHELLIGRIN B] | 22.5 µM | – | Dose-dependent effect | 62.5% |
| O=C(O)CC1Oc2cc(/C=C/c3ccc(O)c(O)c3)oc(=O)c2-c2cc(O)c(O)cc21 (stereo not given) [PHELLIBAUMIN B] | 41.4 µM | – | – | – |
| O=c1oc2cc(-c3c(-c4ccc(O)c(O)c4)oc4cc(/C=C/c5ccc(O)c(O)c5)oc(=O)c34)oc(=O)c2c2cc(O)c(O)cc12 [PHELLIGRIDIN H] | 84.9 µM | – | – | – |

— ChEMBL document CHEMBL1777721, “Phenolic compounds with NF-κB inhibitory effects from the fungus Phellinus baumii” (Bioorg Med Chem Lett, 2011)
